Measurements: ChEMBL document CHEMBL5724801, “EUbOPEN Chemogenomics Library - Multiplex” (2024)
Values joined by “and” are separate entries in the source; they are usually repeats but may differ in a detail not shown here. Equal values may be shown once.

Test system: U2OS
Experiment: Multiplex assay against U2OS
Format: toxicity, cell-based
Details: human
Summary of the method: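 Cells were classed with CellPathfinder machine-learning gating, first as Hoechst high-intensity objects or normal cells, then (normal cells) as healthy, pyknosed or fragmented nuclei, and finally (pyknosed cells) as mitotic or apoptotic. Staining of live cells at seeding used Hoechst33342, BioTracker Green Microtubule Cytoskeleton Dye, MitoTracker Red and Annexin V Alexa Fluor 680, with imaging on a CQ1 microscope at 37°C and 5% CO2 after compound addition. Tubulin, mitochondrial-mass and membrane-permeability phenotypes are per cents of healthy-nucleus cells.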

[1] = 12 h, 1 µM, compound concentration 1 uM
[2] = 12 h, 10 µM, compound concentration 10 uM
[3] = 24 h, 1 µM, compound concentration 1 uM
[4] = 24 h, 10 µM, compound concentration 10 uM
[5] = 48 h, 1 µM, compound concentration 1 uM
[6] = 48 h, 10 µM, compound concentration 10 uM

For `Cc1cccc(F)c1C(=O)Nc1cnc(-c2cc3c(cc2Cl)OC(F)(F)O3)cn1` [ZEGOCRACTIN], the “Population Apoptotic (%)” value [1] was 54.76% and 21.05%, the “Population Fragmented Nuclei (%)” value [1] was 1.87% and 5.79% and the “Population Healthy Nuclei (%)” value [1] was 86.93% and 78.51%. The “Population Hoechst High Intensity Objects (%)” value [1] was 0%, the “Population Membrane Permeable-Phenotype (%)” value [1] was 0.61% and 6.32% and the “Population Mitochondria Different-Phenotype (%)” value [1] was 0% and 12.63%. The “Population Mitotic Cells (%)” value [1] was 45.24% and 78.95%, the “Population Normal (%)” value [1] was 100% and the “Population Pyknosed Nuclei (%)” value [1] was 11.2% and 15.7%. For the same compound, the “Population Tubulin-Different-Phenotype (%)” value [1] was 0.61% and 0%, the “Population Apoptotic (%)” value [2] was 37.66% and 30.95% and the “Population Fragmented Nuclei (%)” value [2] was 0.97% and 1.07%. The “Population Healthy Nuclei (%)” value [2] was 80.39% and 76.47%, the “Population Hoechst High Intensity Objects (%)” value [2] was 0.24% and 0% and the “Population Membrane Permeable-Phenotype (%)” value [2] was 0.6% and 8.39%. The “Population Mitotic Cells (%)” value [2] was 62.34% and 69.05%, the “Population Normal (%)” value [2] was 99.76% and 100% and the “Population Pyknosed Nuclei (%)” value [2] was 18.64% and 22.46%. The “Population Tubulin-Different-Phenotype (%)” value [2] was 3.01% and 4.9%, the “Total Cell Count” value [2] was 414 and 187 and the “Population Apoptotic (%)” value [3] was 49.12% and 21.74%. The “Population Fragmented Nuclei (%)” value [3] was 2.5% and 3.68%, the “Population Healthy Nuclei (%)” value [3] was 86.54% and 82.21% and the “Population Hoechst High Intensity Objects (%)” value [3] was 0%. For the same compound, the “Population Membrane Permeable-Phenotype (%)” value [3] was 0.22% and 5.22%, the “Population Mitochondria Different-Phenotype (%)” value [3] was 0.22% and 7.46% and the “Population Mitotic Cells (%)” value [3] was 50.88% and 78.26%. For the same compound, the “Population Normal (%)” value [3] was 100%, the “Population Pyknosed Nuclei (%)” value [3] was 10.96% and 14.11% and the “Population Tubulin-Different-Phenotype (%)” value [3] was 0.89% and 0.75%. The “Population Apoptotic (%)” value [4] was 37.72% and 34.92%, the “Population Fragmented Nuclei (%)” value [4] was 3.21% and 2.36% and the “Population Healthy Nuclei (%)” value [4] was 75.24% and 67.92%. For the same compound, the “Population Hoechst High Intensity Objects (%)” value [4] was 0%, the “Population Membrane Permeable-Phenotype (%)” value [4] was 2.76% and 6.94% and the “Population Mitotic Cells (%)” value [4] was 62.28% and 65.08%. The “Population Normal (%)” value [4] was 100%, the “Population Pyknosed Nuclei (%)” value [4] was 21.55% and 29.72% and the “Population Tubulin-Different-Phenotype (%)” value [4] was 2.76% and 2.78%. The “Total Cell Count” value [4] was 529 and 212, the “Population Apoptotic (%)” value [5] was 35.96% and 56% and the “Population Fragmented Nuclei (%)” value [5] was 3.36% and 3.03%. For the same compound, the “Population Healthy Nuclei (%)” value [5] was 87.83% and 87.5%, the “Population Hoechst High Intensity Objects (%)” value [5] was 0% and the “Population Membrane Permeable-Phenotype (%)” value [5] was 1.69% and 2.6%. For the same compound, the “Population Mitochondria Different-Phenotype (%)” value [5] was 0.34% and 5.63%, the “Population Mitotic Cells (%)” value [5] was 64.04% and 44% and the “Population Normal (%)” value [5] was 100%. The “Population Pyknosed Nuclei (%)” value [5] was 8.8% and 9.47%, the “Population Tubulin-Different-Phenotype (%)” value [5] was 1.58% and 0.43% and the “Population Apoptotic (%)” value [6] was 51.14% and 60.82%. For the same compound, the “Population Fragmented Nuclei (%)” value [6] was 5.7% and 6.6%, the “Population Healthy Nuclei (%)” value [6] was 63.11% and 59.72% and the “Population Hoechst High Intensity Objects (%)” value [6] was 0.14% and 0%. For the same compound, the “Population Membrane Permeable-Phenotype (%)” value [6] was 2.48% and 8.72%, the “Population Mitotic Cells (%)” value [6] was 48.86% and 39.18% and the “Population Normal (%)” value [6] was 99.86% and 100%. For the same compound, the “Population Pyknosed Nuclei (%)” value [6] was 31.2% and 33.68%, the “Population Tubulin-Different-Phenotype (%)” value [6] was 4.97% and 4.65% and the “Total Cell Count” value [6] was 703 and 288.
In the case of `O=C(NCc1cccc(O)c1)Nc1nc(-c2ccncc2)cs1`, the “Population Apoptotic (%)” value [1] is reported as 37.74% and 30.77%, the “Population Fragmented Nuclei (%)” value [1] is reported as 4.64% and 3.9% and the “Population Healthy Nuclei (%)” value [1] is reported as 83.06% and 79.22%. For the same compound, the “Population Hoechst High Intensity Objects (%)” value [1] was 0% and 0.65%, the “Population Membrane Permeable-Phenotype (%)” value [1] was 0.84% and 1.64% and the “Population Mitochondria Different-Phenotype (%)” value [1] was 0.28% and 9.02%. For the same compound, the “Population Mitotic Cells (%)” value [1] was 62.26% and 69.23%, the “Population Normal (%)” value [1] was 100% and 99.35% and the “Population Pyknosed Nuclei (%)” value [1] was 12.3% and 16.88%. The “Population Tubulin-Different-Phenotype (%)” value [1] was 1.96% and 0%, the “Total Cell Count” value [1] was 431 and 155 and the “Population Apoptotic (%)” value [2] was 52.63% and 52.17%. For the same compound, the “Population Fragmented Nuclei (%)” value [2] was 2.65% and 6.96%, the “Population Healthy Nuclei (%)” value [2] was 82.23% and 73.04% and the “Population Hoechst High Intensity Objects (%)” value [2] was 0.26% and 0%. For the same compound, the “Population Membrane Permeable-Phenotype (%)” value [2] was 1.61% and 4.76%, the “Population Mitotic Cells (%)” value [2] was 47.37% and 47.83% and the “Population Normal (%)” value [2] was 99.74% and 100%. The “Population Pyknosed Nuclei (%)” value [2] was 15.12% and 20%, the “Population Tubulin-Different-Phenotype (%)” value [2] was 2.9% and 0% and the “Population Apoptotic (%)” value [3] was 47.5% and 43.18%. For the same compound, the “Population Fragmented Nuclei (%)” value [3] was 2.77% and 4.12%, the “Population Healthy Nuclei (%)” value [3] was 82.47% and 73.2% and the “Population Hoechst High Intensity Objects (%)” value [3] was 0%. For the same compound, the “Population Membrane Permeable-Phenotype (%)” value [3] was 1.12% and 3.52%, the “Population Mitochondria Different-Phenotype (%)” value [3] was 0% and 5.63% and the “Population Mitotic Cells (%)” value [3] was 52.5% and 56.82%. For the same compound, the “Population Normal (%)” value [3] was 100%, the “Population Pyknosed Nuclei (%)” value [3] was 14.76% and 22.68% and the “Population Tubulin-Different-Phenotype (%)” value [3] was 0.67% and 0%. The “Total Cell Count” value [3] was 542 and 194, the “Population Apoptotic (%)” value [4] was 44.26% and 50% and the “Population Fragmented Nuclei (%)” value [4] was 3.67% and 6.77%. The “Population Healthy Nuclei (%)” value [4] was 83.15% and 67.67%, the “Population Hoechst High Intensity Objects (%)” value [4] was 0% and the “Population Membrane Permeable-Phenotype (%)” value [4] was 1.82% and 5.56%. For the same compound, the “Population Mitotic Cells (%)” value [4] was 55.74% and 50%, the “Population Normal (%)” value [4] was 100% and the “Population Pyknosed Nuclei (%)” value [4] was 13.17% and 25.56%. The “Population Tubulin-Different-Phenotype (%)” value [4] was 1.82% and 1.11%, the “Population Apoptotic (%)” value [5] was 50.98% and 51.79% and the “Population Fragmented Nuclei (%)” value [5] was 4.55% and 3.91%. The “Population Healthy Nuclei (%)” value [5] was 84.92% and 77.85%, the “Population Hoechst High Intensity Objects (%)” value [5] was 0.1% and 0% and the “Population Membrane Permeable-Phenotype (%)” value [5] was 0.12% and 2.09%. For the same compound, the “Population Mitochondria Different-Phenotype (%)” value [5] was 0% and 3.35%, the “Population Mitotic Cells (%)” value [5] was 49.02% and 48.21% and the “Population Normal (%)” value [5] was 99.9% and 100%. For the same compound, the “Population Pyknosed Nuclei (%)” value [5] was 10.54% and 18.24%, the “Population Tubulin-Different-Phenotype (%)” value [5] was 1.22% and 1.26% and the “Population Apoptotic (%)” value [6] was 60.92% and 61.11%. The “Population Fragmented Nuclei (%)” value [6] was 2.84% and 9.2%, the “Population Healthy Nuclei (%)” value [6] was 84.18% and 68.71% and the “Population Hoechst High Intensity Objects (%)” value [6] was 0%. The “Population Membrane Permeable-Phenotype (%)” value [6] was 1.6% and 6.25%, the “Population Mitochondria Different-Phenotype (%)” value [6] was 0% and 18.75% and the “Population Mitotic Cells (%)” value [6] was 39.08% and 38.89%. The “Population Normal (%)” value [6] was 100%, the “Population Pyknosed Nuclei (%)” value [6] was 12.99% and 22.09% and the “Population Tubulin-Different-Phenotype (%)” value [6] was 1.24% and 0.89%.
